Results on five compounds are retold here after ChEMBL document CHEMBL1124600, “Synthesis and biological properties of purine and pyrimidine 5'-deoxy-5'-(dihydroxyphosphinyl)-beta-D-ribofuranosyl analogues of AMP, GMP, IMP, and CMP” (J Med Chem, 1989).

Assay [1] has as its system Visna-maedi virus. Kind of assay: Antiviral activity at <=320 uM determined in a culture of Visna virus; IA = inactive. It is filed as functional, organism-based.
Assay [2] has as its system Human alphaherpesvirus 2. Kind of assay: Antiviral activity at <=320 uM determined in a culture of Herpes simplex virus type 2; IA = inactive. It is filed as functional, organism-based.
The subject of assay [3] is unidentified adenovirus. The assay is described as follows: Antiviral activity at <=320 uM determined in a culture of Adenovirus type 2; IA = inactive. It is filed as functional, organism-based.
Another assay has as its system CCRF-CEM. Kind of assay: Antitumor activity at <=100 uM determined in a 3-5 days culture of CCRF-CEM(human T cell leukemia); NA = no activity was shown. Type of assay: functional, cell-based. In outline: (§1)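 Wells seeded at (5–10) × 10³ cells with compound at 0.1–100 μM, triplicate wells, 37 °C. L1210 and WI-L2 ran 3 days, CCRF-CEM 4 days, Lovo/L 5 days. MTT was then added for 2 h and formazan dissolved in 2-propanol/0.04 M HCl before absorbance reading. ID50 is the concentration giving 50% of control growth.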

In a further assay the test system is LoVo. Kind of assay: Antitumor activity at <=100 uM determined in a 3-5 days culture of LOVO/L (human colon carcinoma); NA = no activity was shown. Type of assay: functional, cell-based. In outline: as §1
The subject of assay [4] is Influenza A virus. The assay is described as follows: Antiviral activity at <=320 uM determined in a culture of Influenza A; IA = inactive. Type of assay: functional, organism-based. The conditions noted are these: unidentified influenza virus.
The subject of assay [5] is WIL2. The assay is described as follows: Antitumor activity at <=100 uM determined in a 3-5 days culture of WI-L2 […]; NA = no activity was shown. Type of assay: functional, cell-based. In outline: as §1
Another assay relates to L1210. Kind of assay: Antitumor activity at <=100 uM determined in a 3-5 days culture of L1210 murine leukemia; NA = no activity was shown. Type of assay: functional, cell-based. The settings on record: Mus musculus. In outline:
as §1

Assay [6] deals with Enterovirus. The assay is described as follows: Antiviral activity at <=320 uM determined in a culture of Rhinovirus type 1-A; IA = inactive. Type of assay: functional, organism-based.
Assay [7] concerns WIL2. Kind of assay: Antitumor activity at <=100 uM determined in a 3-5 days culture of WI-L2 (human B-ltmphoblast); NA = no activity was shown. It is filed as functional, cell-based. In outline:
as §1

In the next assay the test system is Human respirovirus 3. Kind of assay: Antiviral activity at 10-30 uM determined in a culture of Parainfluenza virus type 3; IA = inactive. Type of assay: functional, organism-based.
Assay [8] has as its system Human alphaherpesvirus 2. Kind of assay: Antiviral activity at 1-3 uM determined in a culture of Herpes simplex virus type 2; IA = inactive. Type of assay: functional, organism-based.
In assay [9] the test system is unidentified adenovirus. The assay is described as follows: Antiviral activity at 100 uM determined in a culture of Adenovirus type 2; IA = inactive. Type of assay: functional, organism-based.
The test system of assay [10] is Enterovirus. The assay is described as follows: Antiviral activity at 100 uM determined in a culture of Rhinovirus type 1-A; IA = inactive. It is filed as functional, organism-based.
The test system of assay [11] is Visna-maedi virus. The assay is described as follows: Antiviral activity at 1-3 uM determined in a culture of Visna virus; IA = inactive. Type of assay: functional, organism-based.
The subject of assay [12] is Influenza A virus. The assay is described as follows: Antiviral activity at 10-30 uM determined in a culture of Influenza A; IA = inactive. It is filed as functional, organism-based. The settings on record: unidentified influenza virus.
Assay [13] is described as follows: Percent of phosphorylated forms of compound at 4 hr after phosphorylation by nucleoside monophosphate kinase. The settings on record: Bos taurus.

The structures appear in SMILES notation. The source made the active and inactive calls. No cut-off for these calls is given here.

As for `O=P(O)(O)C[C@H]1OC(n2cnc3c(O)ncnc32)[C@H](O)[C@@H]1O` (stereo partly drawn), the outcome with Visna-maedi virus [1], in the assay on Human alphaherpesvirus 2 [2], in the assay on unidentified adenovirus [3], in the assay with CCRF-CEM, with LoVo and with Influenza A virus [4] was inactive. Moreover, the outcome with WIL2 [5], in the assay with L1210 and in the assay on Enterovirus [6] was inactive.

Take `Nc1nc(O)c2ncn(C3O[C@H](CP(=O)(O)O)[C@@H](O)[C@H]3O)c2n1` (stereo partly drawn): the result in the assay with Visna-maedi virus [1], with Human alphaherpesvirus 2 [2], in the assay on unidentified adenovirus [3], in the assay with CCRF-CEM, in the assay on LoVo and with Influenza A virus [4] was inactive. Further, the result in the assay with L1210, in the assay with Enterovirus [6] and with WIL2 [7] was inactive.

On to `NC(=O)c1ncn([C@@H]2O[C@H](CO)[C@@H](O)[C@H]2O)n1`, for which the result in the assay with Human respirovirus 3, in the assay on Human alphaherpesvirus 2 [8], in the assay with unidentified adenovirus [9], in the assay on Enterovirus [10], with Visna-maedi virus [11] and with Influenza A virus [12] was inactive.

With `Nc1ccn(C2O[C@H](CP(=O)(O)O)[C@@H](O)[C@H]2O)c(=O)n1` (stereo partly drawn), the result in the assay with Visna-maedi virus [1], with Human alphaherpesvirus 2 [2], with unidentified adenovirus [3], with CCRF-CEM, with LoVo and in the assay with Influenza A virus [4] was inactive. For the same compound, the outcome in the assay with L1210, in the assay with Enterovirus [6] and in the assay on WIL2 [7] was inactive. For the same compound, the % nucleotide present in [13] was 87%.

`O=c1ccn(C2O[C@H](CP(=O)(O)O)[C@@H](O)[C@H]2O)c(=O)[nH]1` (stereo partly drawn): the result in the assay with Visna-maedi virus [1], with Human alphaherpesvirus 2 [2], in the assay on unidentified adenovirus [3], in the assay on CCRF-CEM, with LoVo and in the assay on Influenza A virus [4] was inactive. Moreover, the result in the assay with L1210, in the assay on Enterovirus [6] and in the assay on WIL2 [7] was inactive.
